Experimental data published in paper PMC7452071 (Acta Pharmaceutica Sinica. B, 2019).
Like-named read-outs stand apart in the source and are kept apart here.

What was measured:
TOP1 = TOP1 (Bos taurus, UniProt F1MN93); assay: TOP1-mediated pBR322 DNA relaxation assay; assay type: biochemical; conditions: 100 μmol/L
γH2AX in HCT116 cells = assay: Western blot for γH2AX; assay type: cell-based, human; conditions: 0.5 and 5 μmol/L, 24 h
In short: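 HCT116 seeded at 35 × 10^4 cells/well, treated 24 h with test compound or vehicle. Cells washed in cold PBS, lysed 30 min on ice in RIPA with protease and phosphatase inhibitors, protein quantified by BCA. 30 μg resolved by SDS-PAGE, transferred to PVDF, blocked 2 h in 5% BSA, primary antibody overnight at 4 °C, secondary 1.5 h, infrared imaging.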

A549 (lung cancer) = assay: In vitro cell viability assay; assay type: cell-based; conditions: Homo sapiens, A549, 48 h, read-out: IC50 A549
TOP2α = TOP2α (Homo sapiens, UniProt P11388); assay: TOP2-mediated pBR322 DNA relaxation assay; assay type: biochemical
HCT116 (colon cancer) = assay: In vitro cell viability assay; assay type: cell-based; conditions: Homo sapiens
[1] = molecular target: human recombinant HDAC1 enzyme (Homo sapiens, UniProt Q13547); assay: HDACs activity assay, HDAC1; assay type: biochemical
MCF-7 (breast cancer) = assay: In vitro cell viability assay; assay type: cell-based; conditions: Homo sapiens, MCF7, 48 h, read-out: IC50 MCF-7
[2] = system: HCT116, MCF-7 and A549 cell lines; assay: In vitro cell viability assay; assay type: cell-based; conditions: Homo sapiens, read-out: IC50 range against the three tested cell lines
In short: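 Cells were grown in 10% FBS at 37 °C, 5% CO2, seeded in DMEM and held 24 h to 60%–70% confluency. They were then exposed to graded test compound concentrations or vehicle for 48 h. 10% CCK8 was added for 1–4 h at 37 °C and absorbance read at 450. IC50 was computed by the Logit method; three experiments.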

[3] = In vitro metabolic stability in mice liver microsomes; assay type: in vitro ADME; conditions: female, ICR, mouse, liver microsomes, pH 7.4
[4] = system: hematological cell lines (HL60, K562 and HEL); assay: Antiproliferative activity, hematological cell lines together; assay type: cell-based; conditions: read-out: IC50 range toward hematological cell lines
HCT116 xenograft = assay: In vivo tumor growth inhibition assay against HCT116 xenograft; conditions: bid
[5] = HCT-116, 48 h, read-out: IC50 HCT116

Sequence of human recombinant HDAC1 enzyme (Q13547 whole entry): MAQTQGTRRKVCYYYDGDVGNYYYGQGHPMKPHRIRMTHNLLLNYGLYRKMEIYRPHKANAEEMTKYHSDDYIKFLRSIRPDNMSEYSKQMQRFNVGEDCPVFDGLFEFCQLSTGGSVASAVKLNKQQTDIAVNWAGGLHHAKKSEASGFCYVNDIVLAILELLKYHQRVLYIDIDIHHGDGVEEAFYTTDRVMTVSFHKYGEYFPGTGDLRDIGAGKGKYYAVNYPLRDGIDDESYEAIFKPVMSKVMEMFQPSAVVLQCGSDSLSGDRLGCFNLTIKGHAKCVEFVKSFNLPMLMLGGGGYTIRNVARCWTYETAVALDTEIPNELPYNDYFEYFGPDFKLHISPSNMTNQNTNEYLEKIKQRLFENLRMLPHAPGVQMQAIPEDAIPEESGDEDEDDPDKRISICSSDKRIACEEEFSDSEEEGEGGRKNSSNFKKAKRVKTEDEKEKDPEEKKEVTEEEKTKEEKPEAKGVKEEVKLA
Sequence of TOP2α (P11388 whole entry): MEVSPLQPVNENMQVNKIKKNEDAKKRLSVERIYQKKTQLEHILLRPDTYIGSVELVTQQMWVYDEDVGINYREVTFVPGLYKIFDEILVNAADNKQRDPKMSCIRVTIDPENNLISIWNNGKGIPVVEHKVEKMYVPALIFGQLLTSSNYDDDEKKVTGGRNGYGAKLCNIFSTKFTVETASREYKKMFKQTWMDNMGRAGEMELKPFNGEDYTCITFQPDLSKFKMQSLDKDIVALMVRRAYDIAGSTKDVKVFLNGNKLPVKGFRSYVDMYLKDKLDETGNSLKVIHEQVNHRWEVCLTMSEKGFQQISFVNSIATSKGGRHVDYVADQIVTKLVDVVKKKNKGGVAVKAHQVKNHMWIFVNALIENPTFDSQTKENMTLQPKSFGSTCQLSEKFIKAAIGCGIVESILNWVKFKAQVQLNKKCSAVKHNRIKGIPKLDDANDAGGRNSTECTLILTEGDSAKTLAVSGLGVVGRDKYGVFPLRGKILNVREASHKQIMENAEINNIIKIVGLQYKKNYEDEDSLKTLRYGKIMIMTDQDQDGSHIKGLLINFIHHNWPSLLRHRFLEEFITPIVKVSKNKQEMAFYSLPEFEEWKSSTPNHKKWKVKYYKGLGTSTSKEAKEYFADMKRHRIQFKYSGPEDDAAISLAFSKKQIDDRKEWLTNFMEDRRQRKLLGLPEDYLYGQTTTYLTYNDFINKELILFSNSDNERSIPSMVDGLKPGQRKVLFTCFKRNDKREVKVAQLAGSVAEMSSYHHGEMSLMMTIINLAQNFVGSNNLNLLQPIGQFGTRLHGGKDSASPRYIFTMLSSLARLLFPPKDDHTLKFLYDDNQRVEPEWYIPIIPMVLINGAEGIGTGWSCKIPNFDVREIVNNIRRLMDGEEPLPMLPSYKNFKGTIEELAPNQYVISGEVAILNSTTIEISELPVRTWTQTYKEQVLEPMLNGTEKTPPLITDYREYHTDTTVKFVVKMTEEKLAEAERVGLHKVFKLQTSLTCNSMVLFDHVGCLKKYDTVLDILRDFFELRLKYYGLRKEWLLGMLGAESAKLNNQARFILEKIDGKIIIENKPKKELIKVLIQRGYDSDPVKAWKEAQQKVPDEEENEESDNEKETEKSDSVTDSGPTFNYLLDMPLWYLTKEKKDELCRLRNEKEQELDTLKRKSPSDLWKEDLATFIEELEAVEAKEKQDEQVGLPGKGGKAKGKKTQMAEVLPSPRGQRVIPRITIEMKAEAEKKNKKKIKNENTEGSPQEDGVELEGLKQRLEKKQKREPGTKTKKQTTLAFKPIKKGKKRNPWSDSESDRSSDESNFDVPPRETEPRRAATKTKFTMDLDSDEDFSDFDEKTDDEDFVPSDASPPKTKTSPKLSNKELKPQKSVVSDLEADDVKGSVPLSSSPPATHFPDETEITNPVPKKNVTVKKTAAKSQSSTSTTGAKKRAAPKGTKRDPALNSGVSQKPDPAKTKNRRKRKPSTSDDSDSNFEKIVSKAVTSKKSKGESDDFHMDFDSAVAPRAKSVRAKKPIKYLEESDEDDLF
Sequence of TOP1 (F1MN93 1-767): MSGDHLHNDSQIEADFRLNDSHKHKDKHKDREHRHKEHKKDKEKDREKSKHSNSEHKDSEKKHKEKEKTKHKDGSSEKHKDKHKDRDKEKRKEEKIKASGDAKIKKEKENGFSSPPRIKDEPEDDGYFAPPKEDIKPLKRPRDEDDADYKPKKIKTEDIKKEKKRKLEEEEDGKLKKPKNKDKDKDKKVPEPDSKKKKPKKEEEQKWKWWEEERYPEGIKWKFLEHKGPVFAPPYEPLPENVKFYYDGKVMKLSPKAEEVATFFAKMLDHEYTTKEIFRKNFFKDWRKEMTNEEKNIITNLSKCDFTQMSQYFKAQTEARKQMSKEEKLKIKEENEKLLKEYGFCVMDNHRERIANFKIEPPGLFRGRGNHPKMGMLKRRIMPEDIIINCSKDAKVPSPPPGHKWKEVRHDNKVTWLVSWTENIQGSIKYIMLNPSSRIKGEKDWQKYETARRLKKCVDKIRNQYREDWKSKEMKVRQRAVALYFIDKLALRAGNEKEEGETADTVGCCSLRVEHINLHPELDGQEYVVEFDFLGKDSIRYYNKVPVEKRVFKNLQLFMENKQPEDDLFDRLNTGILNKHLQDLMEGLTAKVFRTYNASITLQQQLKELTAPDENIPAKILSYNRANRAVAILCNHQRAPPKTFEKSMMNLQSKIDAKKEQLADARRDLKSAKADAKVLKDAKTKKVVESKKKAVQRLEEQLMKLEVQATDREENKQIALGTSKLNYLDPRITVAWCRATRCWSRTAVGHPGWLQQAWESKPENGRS

Row | Compound | IC50 (A549 (lung cancer)) [nM] | TOP2 inhibitory activity (relaxation assay) (TOP2α; 100 μmol/L) | IC50 (HCT116 (colon cancer); [5]) [nM] | IC50 [1] [nM] | IC50 (MCF-7 (breast cancer)) [nM] | further results
1 | CC[C@@]1(O)C(=O)OCc2c1cc1n(c2=O)Cc2cc3ccccc3nc2-1 [CPT, Camptothecin] |  |  |  |  |  | TOP1 relaxation activity (supercoiled DNA band) (TOP1): obviously supercoiled DNA accumulation
2 | O=C(CCCCCCC(=O)Nc1ccccc1)NO [Compound 1, vorinostat] |  |  |  |  |  | Expression of γH2AX (γH2AX in HCT116 cells): no increase
3 | CN1c2ccccc2C(=O)N2[C@H](C(=O)Nc3ccc(C(=O)NO)cc3)Cc3c([nH]c4ccccc34)[C@@H]12 [Compound 32, (7S,13bS)-N-(4-(Hydroxycarbamoyl)phenyl)-14-methyl-5-oxo-5,7,8,13,13b,14-hexahydroindolo[2′,3':3,4]pyrido[2,1-b]quinazoline-7-carboxamide] | 11000 ± 1200 | remarkable TOP2 inhibitory activities | 2200 ± 180 | 260 ± 24 | 13000 ± 1400 | TOP2 inhibitory activity (relaxation assay) (TOP2α; 50 μmol/L): remarkable TOP2 inhibitory activities
4 | CN1c2ccccc2C(=O)N2[C@@H](C(=O)Nc3ccc(/C=C/C(=O)NO)cc3)Cc3c([nH]c4ccccc34)[C@H]12 [ent-25a, (7R,13bR)-N-(4-((E)-3-(Hydroxyamino)-3-oxoprop-1-en-1-yl)phenyl)-14-methyl-5-oxo-5,7,8,13,13b,14-hexahydroindolo[2′,3′:3,4]pyrido[2,1-b]quinazoline-7-carboxamide] | 2800 ± 220 |  | 530 ± 450 | 18 ± 1.6 | 1600 ± 140 | 
5 | CN1c2ccccc2C(=O)N2[C@@H](C(=O)Nc3cccc(/C=C/C(=O)NO)c3)Cc3c([nH]c4ccccc34)[C@H]12 [ent-25b, (7R,13bR)-N-(3-((E)-3-(Hydroxyamino)-3-oxoprop-1-en-1-yl)phenyl)-14-methyl-5-oxo-5,7,8,13,13b,14-hexahydroindolo[2′,3′:3,4]pyrido[2,1-b]quinazoline-7-carboxamide] | 20000 ± 2400 |  | 3100 ± 280 | 10 ± 0.6 | 12000 ± 1500 | 
6 | CN1c2ccccc2C(=O)N2[C@@H](C(=O)Nc3ccc(C(=O)Nc4ccccc4N)cc3)Cc3c([nH]c4ccccc34)[C@H]12 [ent-30a, (7R,13bR)-N-(4-((2-Aminophenyl)carbamoyl)phenyl)-14-methyl-5-oxo-5,7,8,13,13b,14-hexahydroindolo[2′,3′:3,4]pyrido[2,1-b]quinazoline-7-carboxamide] | 5400 ± 480 |  | 2900 ± 2000 | 22 ± 2.1 | 17000 ± 1800 | 
7 | CN1c2ccccc2C(=O)N2[C@@H](C(=O)Nc3ccc(C(=O)NO)cc3)Cc3c([nH]c4ccccc34)[C@H]12 [ent-32, (7R,13bR)-N-(4-(Hydroxycarbamoyl)phenyl)-14-methyl-5-oxo-5,7,8,13,13b,14-hexahydroindolo[2′,3′:3,4]pyrido[2,1-b]quinazoline-7-carboxamide] | 12000 ± 1500 |  | 1600 ± 130 | 10 ± 0.8 | 5300 ± 500 | 
8 | Evodiamine [Compound 6, reference compound] |  |  |  |  |  | Tumor growth inhibition (TGI) (HCT116 xenograft; 150 mg/kg, p.o., 21 days (dose of the combination not given)): 45.53%; Expression of γH2AX (γH2AX in HCT116 cells): no increase

Second part, led by results:

Row | IC50 (A549 (lung cancer)) [nM] | TOP2 inhibitory activity (relaxation assay) (TOP2α; 100 μmol/L) | IC50 (HCT116 (colon cancer); [5]) [nM] | IC50 [1] [nM] | IC50 (MCF-7 (breast cancer)) [nM] | Compound | further results
9 | 27000 ± 2100 | inactive | 7200 ± 520 | 27 ± 2.3 | 15000 ± 2500 | CN1c2ccccc2C(=O)N2[C@H](C(=O)NCCCCCCC(=O)NO)Cc3c([nH]c4ccccc34)[C@@H]12 [Compound 20a, (7S,13bS)-N-(7-(Hydroxyamino)-7-oxoheptyl)-14-methyl-5-oxo-5,7,8,13,13b,14-hexahydroindolo[2′,3′:3,4]pyrido[2,1-b]quinazoline-7-carboxamide] | IC50 [2]: 7200 to 27000 nM
10 | > 50000 | inactive | 11000 ± 1300 | 53 ± 4.5 | > 50000 | CN1c2ccccc2C(=O)N2[C@H](C(=O)NCCCCCC(=O)NO)Cc3c([nH]c4ccccc34)[C@@H]12 [Compound 20b, (7S,13bS)-N-(6-(Hydroxyamino)-6-oxohexyl)-14-methyl-5-oxo-5,7,8,13,13b,14-hexahydroindolo[2′,3′:3,4]pyrido[2,1-b]quinazoline-7-carboxamide] | 
11 | 10000 ± 1200 | remarkable TOP2 inhibitory activities | 630 ± 520 | 89 ± 6.2 | 3000 ± 250 | CN1c2ccccc2C(=O)N2[C@H](C(=O)Nc3ccc(/C=C/C(=O)NO)cc3)Cc3c([nH]c4ccccc34)[C@@H]12 [Compound 25a, (7S,13bS)-N-(4-((E)-3-(Hydroxyamino)-3-oxoprop-1-en-1-yl)phenyl)-14-methyl-5-oxo-5,7,8,13,13b,14-hexahydroindolo[2′,3′:3,4]pyrido[2,1-b]quinazoline-7-carboxamide] | TOP2 inhibitory activity (relaxation assay) (TOP2α; 50 μmol/L): remarkable TOP2 inhibitory activities; half-life at 1 μmol/L [3]: 9.86 min; IC50 [4]: 340 to 1000 nM; Tumor growth inhibition (TGI) (HCT116 xenograft; 20 mg/kg, i.p., 14 consecutive days): 2.2%
12 | 15000 ± 1400 | remarkable TOP2 inhibitory activities | 520 ± 360 | 31 ± 2.3 | 2200 ± 180 | CN1c2ccccc2C(=O)N2[C@H](C(=O)Nc3cccc(/C=C/C(=O)NO)c3)Cc3c([nH]c4ccccc34)[C@@H]12 [Compound 25b, (7S,13bS)-N-(3-((E)-3-(Hydroxyamino)-3-oxoprop-1-en-1-yl)phenyl)-14-methyl-5-oxo-5,7,8,13,13b,14-hexahydroindolo[2′,3′:3,4]pyrido[2,1-b]quinazoline-7-carboxamide] | TOP2 inhibitory activity (relaxation assay) (TOP2α; 50 μmol/L): remarkable TOP2 inhibitory activities
13 | 7900 ± 680 |  | 2400 ± 220 | 180 ± 20 | > 50000 | CN1c2ccc(F)cc2C(=O)N2[C@H](C(=O)Nc3ccc(C(=O)Nc4ccccc4N)cc3)Cc3c([nH]c4ccccc34)[C@@H]12 [Compound 30b, (7S,13bS)-N-(4-((2-Aminophenyl)carbamoyl)phenyl)-3-fluoro-14-methyl-5-oxo-5,7,8,13,13b,14-hexahydroindolo[2′,3′:3,4]pyrido[2,1-b]quinazoline-7-carboxamide] | IC50 (HCT116 (colon cancer); HCT-116, read-out: IC50 HCT116): 3600 nM
